# A selection: hits, their analogues and other compounds. The true share with any hit is near 3.7%.
# hERG protect: hERG rescue from dofetilide block, primary screen, cell-based, CHO-hERG, FluxOR thallium flux, dofetilide IC70. activation (rescue from dofetilide block), less the hit threshold, % at 10 µM. dofetilide IC70 present. 0.51% of 310,000 active. Voltage-gated inwardly rectifying potassium channel KCNH2 (Homo sapiens), Q12809;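 active means activation above the mean of controls blocked by dofetilide plus 5 SD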;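 further: thallium influx through hERG after potassium depolarization seen as dye fluorescence rise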
# KCNQ1 block: inhibitors of human KCNQ1 channel, primary screen, cell-based, thallium flux, high-throughput | Potassium voltage-gated channel subfamily KQT member 1 (Homo sapiens), P51787 | CHO-K1 KCNQ1, FluxOR thallium flux fluorescence; hits give high values | B-score at 10 µM | 1.3% of 310,000 active | AID 2642, 2010;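 active means compounds whose thallium flux B-score, printed positive for inhibition, exceeds three library SD while starting fluorescence stays within three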;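 further: channel opened by potassium depolarization with thallium stimulus after 20 min compound exposure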
# Target sequence (P51787 whole entry, looked up): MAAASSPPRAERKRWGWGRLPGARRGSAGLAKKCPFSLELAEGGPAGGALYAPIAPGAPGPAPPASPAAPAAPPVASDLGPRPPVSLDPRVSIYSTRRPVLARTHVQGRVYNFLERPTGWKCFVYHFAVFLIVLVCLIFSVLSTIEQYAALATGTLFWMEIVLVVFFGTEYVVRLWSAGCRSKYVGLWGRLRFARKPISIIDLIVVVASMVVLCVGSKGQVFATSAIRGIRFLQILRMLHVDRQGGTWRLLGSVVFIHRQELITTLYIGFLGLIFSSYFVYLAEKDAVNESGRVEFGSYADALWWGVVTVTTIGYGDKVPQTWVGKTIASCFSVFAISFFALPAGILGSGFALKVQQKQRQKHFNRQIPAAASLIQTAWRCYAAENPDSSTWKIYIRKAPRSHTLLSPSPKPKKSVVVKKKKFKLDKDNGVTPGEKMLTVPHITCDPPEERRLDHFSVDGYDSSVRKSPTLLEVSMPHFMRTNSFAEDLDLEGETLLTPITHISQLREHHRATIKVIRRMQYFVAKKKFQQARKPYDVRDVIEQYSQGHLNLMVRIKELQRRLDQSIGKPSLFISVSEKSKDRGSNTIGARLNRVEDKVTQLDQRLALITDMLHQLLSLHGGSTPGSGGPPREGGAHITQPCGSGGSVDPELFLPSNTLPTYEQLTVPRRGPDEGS
# KCNQ1 act: potentiators or activators of KCNQ1 channel, primary screen, cell-based, thallium flux, high-throughput | AID 2648, 2010 | 0.35% of 310,000 active | B-score at 10 µM | Potassium voltage-gated channel subfamily KQT member 1 (Homo sapiens), P51787 | CHO-K1 KCNQ1, thallium flux FluxOR fluorescence; hits give high values;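 active means fluorescence ratio B-score, a plate-corrected score, at least three library SD, with initial intensity B-score within 5 SD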
#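 Schedule – 37 °C overnight plating, 90-min dark dye load, 20-min compound pretreatment · System – stable KCNQ1 CHO-K1 line · Probe or stimulus – thallium- and potassium-containing depolarizing buffer · Measured by – kinetic FluxOR fluorescence, 10 s baseline plus 110 s post-stimulus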
# KCNK9 block: KCNK9 potassium channel inhibitors, primary screen, HEK293 cells, thallium flux | Potassium channel subfamily K member 9 (Homo sapiens), Q9NPC2 | FluxOR thallium flux fluorescence; hits give low values | B-score at 10 µM | 1.2% of 310,000 active | AID 488922, 2010;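 active means ratio B-score over 3 SD below the library mean, with starting fluorescence within 5 SD of its mean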;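 further: negative B-score means less thallium flux so channel inhibition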
# Kir21 block: inhibitors of mouse Kir2.1 inward-rectifier potassium channel; Inward rectifier potassium channel 2 (Mus musculus), P35561; 0.85% of 310,000 active; HEK293-Kir2.1, FluxOR thallium flux fluorescence; hits give low values; B-score at 10 µM; AID 1672, 2009;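 active means fluorescence ratio B-score at or below minus 3 SD of library scores, with starting-brightness B-score within 2 SD, cut at about -4.2 in these data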;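 further: channel flux triggered by added potassium and thallium sulfate stimulus; B-score of peak minus minimum fluorescence over baseline after thallium stimulus; more negative B-score means stronger Kir2.1 block with less thallium influx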
# KCNK3 block: human KCNK3 channel inhibitors, primary screen, CHO cells, FluxOR thallium flux, B-score; Potassium channel subfamily K member 3 (Homo sapiens), O14649; FluxOR fluorescence; hits give low values; B-score at 10 µM; 0.84% of 340,000 active; AID 602410, 2012;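 active means B-score under library mean minus 4 SD, starting fluorescence ratio at most library mean plus 5 SD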;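 further: more negative B-score means stronger inhibition of thallium flux through KCNK3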
# Active calls of the source: *; i = inactive; x = no result given.
SMILES,hERG protect,KCNQ1 block,KCNQ1 act,KCNK9 block,Kir21 block,KCNK3 block
CNC(=S)N1N=C(c2cccs2)CC1c1ccc(F)cc1 (centres undefined),-8.9,i,i,i,0.22,i
CCOc1ccc(S(=O)(=O)NNC(=S)Nc2ccc(Br)cc2)cc1,-7.0,i,i,i,3.47,i
S=c1nc(Cc2ccc(Cl)cc2)[nH]c2ccccc12,4.0,i,43*,i,-0.27,i
COc1ccc(/C=C2\SC(c3ccc(C)cc3)=NC2=O)cc1OC,9.7*,i,i,i,0.19,i
COc1ccc(OC(C)C(=O)N2CCCc3ccccc32)cc1 (centres undefined),-5.0,i,i,i,-4.84*,i
CC(C)c1cc(NCCN2CCOCC2)n2c(nc3ccccc32)c1C#N,x,x,x,x,x,-9.22*
O=c1[nH]c(SCc2nc3ccccc3n2Cc2ccccc2)nc2ccccc12,-5.1,i,i,i,-0.07,i
CCOc1ccc2nc(/N=C/c3nc(-c4ccc(Br)cc4)oc3O)sc2c1,6.7*,i,25*,i,0.9,i
CC(C)(C)c1ccc(OC(=O)c2cccnc2)cc1,-5.6,i,i,i,-4.45*,i
O=C(CSc1nc(=O)n2ccccc2n1)NCc1ccc(F)cc1,-11.1,i,i,i,0.61,i
O=C(O)c1cccnc1SCC(=O)N1CCCc2ccccc21,-4.6,i,i,i,0.03,i
Cc1ccc(C)c(-c2cc(C(=O)Nc3sc(C)c(C)c3C(N)=O)c3ccccc3n2)c1,-16.0,6*,i,i,0.34,i
COc1ccc(N/C(C)=C/C(=O)c2ccccc2)cc1,-2.1,i,i,i,1.06,i
CCCc1ccc(-c2ccc(C(=O)O)cc2)nc1,5.9*,i,i,i,1.94,i
CCCOc1ccc(/C(O)=C2/C(=O)C(=O)N(CCCn3ccnc3)C2c2ccco2)cc1 (centres undefined),6.8*,i,i,i,0.84,i
CCOc1cc(/C=C2\C(=N)N3N=C(S(C)(=O)=O)SC3=NC2=O)ccc1OCCOc1cccc(OC)c1,-17.4,i,i,i,1.84,i
C=CCNc1nc(SC)nc2ccsc12,-7.3,i,i,i,1.3,i
Cc1cc(C)n(CC(=O)NNC(=O)COc2ccc(Br)cc2F)n1,x,x,x,x,x,i
Cc1ccc(NC(=S)NCCc2c[nH]c3ccccc23)c(C)c1,-9.2,i,i,i,-7.3*,i
COC(=O)c1ccccc1NC(=O)c1ccc2c(c1)OCCCO2,-6.0,i,i,-6.83*,0.68,i
COc1cccc(Nc2nc(-c3cccs3)nc3ccccc23)c1,-10.3,i,i,i,0.73,i
O=C(N[C@@H](Cc1ccccc1)C(=O)OCc1ccccc1)c1nc[nH]c1C(=O)N1CCc2ccccc2C1,-8.1,6*,i,i,1.45,i
CCOc1ccc(Cl)cc1S(=O)(=O)n1nnc2ccccc21,-6.8,i,i,i,-0.83,i
CCOc1ccc(S(=O)(=O)Nc2cccc(C(=O)NCCCn3ccnc3)c2)cc1,x,x,x,x,x,i
O=C(O)c1ccc(CN2CCCCC2)o1,5.1*,i,i,i,-0.39,i

# Compound activity: PubChem BioAssay, Johns Hopkins Ion Channel Center
